# Experimental data reported in ChEMBL document CHEMBL1142339, “Carbamoylphosphonate matrix metalloproteinase inhibitors 6: cis-2-aminocyclohexylcarbamoylphosphonic acid, a novel orally active antimetastatic matrix metalloproteinase-2 selective inhibitor--synthesis and pharmacodynamic and pharmacokinetic analysis” (J Med Chem, 2008).
# What was measured:
# [1] = tested on: B16-F10; assay: Reduction in tumor colonization in of C57B1 mouse bearing B16F10 cells at 50 mg/kg, po after 21 days; assay type: functional; parameters: scale not given: the % may be the effect or the level left
# Procedure, shortened: (§1)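 Female C57Bl mice given 50k B16F10 cells via tail vein; dosing started the same day, daily except weekends for three weeks, in PBS, ip or oral (dose-response 12.5–50 mg/kg ip). Lungs fixed at day 21 and metastatic foci counted; eight mice per group.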
# [2] = AUC in Wistar rat at 150 mg/kg, po; assay type: ADME, organism-based; parameters: dose 150 mg/kg, route oral; details: plasma
# Procedure, shortened: (§2)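 Compound dissolved in normal saline/water 60/40 (20 mg/mL). Rats: fasted 12 h before and first 12 h; blood sampled 5–240 min after iv, to 8 h oral, to 24 h ip; urine collected at 24 and 48 h in metabolic cages. Mice (22–25 g, fasted 12 h): portal-vein blood under ether at 0–720 min, one mouse per time point. Plasma quantified by HPLC-MS with acyclovir internal standard.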
# [3] = tested on: Rattus norvegicus; assay: Time over MIC in Wistar rat at 150 mg/kg, po; assay type: ADME, organism-based; parameters: dose 150 mg/kg, route oral; details: in vivo; procedure, shortened: as §2
# [4] = Volume of distribution at steady state in Wistar rat at 50 mg/kg, iv; assay type: ADME, organism-based; parameters: dose 50 mg/kg, route intravenous; details: in vivo, read-out: Vdss; procedure, shortened: as §2
# [5] = tested on: B16-F10; assay: Reduction in tumor colonization in C57B1 mouse bearing B16F10 cells at 50 mg/kg, ip after 21 days; assay type: functional; parameters: scale not given: the % may be the effect or the level left; details: route intraperitoneal; procedure, shortened: as §1
# [6] = Apparent permeability in C57B1 mouse colon in using diffusion chamber; assay type: ADME, tissue-based; details: not told
# [7] = Half life in C57B1 mouse at 150 mg/kg, po; assay type: ADME, organism-based; parameters: dose 150 mg/kg, route oral; details: in vivo; procedure, shortened: as §2
# [8] = biological target: Disintegrin and metalloproteinase domain-containing protein 17 (Homo sapiens, UniProt P78536); assay: Inhibition of human recombinant TACE
# Sequence of Disintegrin and metalloproteinase domain-containing protein 17 (P78536 whole entry, the tested form may be a part): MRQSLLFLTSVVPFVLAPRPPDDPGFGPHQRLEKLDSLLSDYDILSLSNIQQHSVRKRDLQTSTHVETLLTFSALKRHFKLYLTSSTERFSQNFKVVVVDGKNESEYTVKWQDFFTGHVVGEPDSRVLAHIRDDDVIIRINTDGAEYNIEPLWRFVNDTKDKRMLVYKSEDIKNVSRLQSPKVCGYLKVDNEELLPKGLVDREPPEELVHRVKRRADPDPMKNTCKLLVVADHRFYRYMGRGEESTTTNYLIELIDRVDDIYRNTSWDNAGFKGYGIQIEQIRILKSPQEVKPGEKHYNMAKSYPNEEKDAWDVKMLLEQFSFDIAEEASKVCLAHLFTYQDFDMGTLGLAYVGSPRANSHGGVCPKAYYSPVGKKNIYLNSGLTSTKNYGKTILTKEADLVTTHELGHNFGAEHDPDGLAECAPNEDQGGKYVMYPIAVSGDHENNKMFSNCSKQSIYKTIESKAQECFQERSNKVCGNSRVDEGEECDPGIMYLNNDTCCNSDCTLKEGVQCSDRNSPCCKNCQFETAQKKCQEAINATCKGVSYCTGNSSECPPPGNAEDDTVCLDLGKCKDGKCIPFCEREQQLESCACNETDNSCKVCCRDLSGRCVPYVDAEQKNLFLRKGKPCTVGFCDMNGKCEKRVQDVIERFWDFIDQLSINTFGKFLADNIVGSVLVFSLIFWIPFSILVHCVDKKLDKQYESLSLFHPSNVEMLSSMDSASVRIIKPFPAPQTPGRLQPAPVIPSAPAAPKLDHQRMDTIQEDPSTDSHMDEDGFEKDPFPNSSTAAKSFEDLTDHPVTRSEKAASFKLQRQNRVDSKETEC
# Procedure, shortened: (§3)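 Purified human recombinant enzyme tested at four different concentrations against the matching colorimetric or fluorescent peptide substrate for 3 h, with inhibitor at four to six concentrations. Activity was read as a colour or fluorescence change on a plate reader, and IC50 was calculated from these readings.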
# [9] = biological target: T1, Interstitial collagenase (Homo sapiens, UniProt P03956); assay: Inhibition of human recombinant MMP1; procedure, shortened: as §3
# T1 sequence (P03956 whole entry): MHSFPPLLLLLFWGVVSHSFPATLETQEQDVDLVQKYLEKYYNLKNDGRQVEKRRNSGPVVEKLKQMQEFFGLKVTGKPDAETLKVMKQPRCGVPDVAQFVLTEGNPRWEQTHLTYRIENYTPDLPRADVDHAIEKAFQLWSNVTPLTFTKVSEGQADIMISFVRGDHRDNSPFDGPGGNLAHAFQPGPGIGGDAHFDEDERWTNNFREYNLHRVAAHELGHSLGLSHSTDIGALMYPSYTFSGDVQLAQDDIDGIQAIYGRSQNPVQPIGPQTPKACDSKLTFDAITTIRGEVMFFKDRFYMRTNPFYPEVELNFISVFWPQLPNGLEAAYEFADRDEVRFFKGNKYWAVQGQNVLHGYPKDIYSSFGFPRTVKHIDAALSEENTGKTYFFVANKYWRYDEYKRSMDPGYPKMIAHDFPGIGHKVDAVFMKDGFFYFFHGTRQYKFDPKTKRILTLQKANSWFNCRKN
# [10] = Clearance in Wistar rat at 50 mg/kg, iv; assay type: ADME, organism-based; parameters: dose 50 mg/kg, route intravenous; details: in vivo; procedure, shortened: as §2
# [11] = Tmax in C57B1 mouse at 150 mg/kg, po; assay type: ADME, organism-based; parameters: dose 150 mg/kg, route oral; details: in vivo; procedure, shortened: as §2
# [12] = Bioavailability in Wistar rat at 150 mg/kg, ip; assay type: ADME, organism-based; details: in vivo; procedure, shortened: as §2
# [13] = biological target: T2, 72 kDa type IV collagenase (Homo sapiens, UniProt P08253); assay: Inhibition of human recombinant MMP2
# Procedure, shortened: (§4)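 Human recombinant enzymes each incubated at four concentrations with a suitable colorimetric or fluorogenic peptide substrate for 3 h. Inhibitor tested at four to six concentrations. Activity read as colorimetric or fluorescence change on a plate reader.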
# Target sequence in this assay (P08253 whole entry): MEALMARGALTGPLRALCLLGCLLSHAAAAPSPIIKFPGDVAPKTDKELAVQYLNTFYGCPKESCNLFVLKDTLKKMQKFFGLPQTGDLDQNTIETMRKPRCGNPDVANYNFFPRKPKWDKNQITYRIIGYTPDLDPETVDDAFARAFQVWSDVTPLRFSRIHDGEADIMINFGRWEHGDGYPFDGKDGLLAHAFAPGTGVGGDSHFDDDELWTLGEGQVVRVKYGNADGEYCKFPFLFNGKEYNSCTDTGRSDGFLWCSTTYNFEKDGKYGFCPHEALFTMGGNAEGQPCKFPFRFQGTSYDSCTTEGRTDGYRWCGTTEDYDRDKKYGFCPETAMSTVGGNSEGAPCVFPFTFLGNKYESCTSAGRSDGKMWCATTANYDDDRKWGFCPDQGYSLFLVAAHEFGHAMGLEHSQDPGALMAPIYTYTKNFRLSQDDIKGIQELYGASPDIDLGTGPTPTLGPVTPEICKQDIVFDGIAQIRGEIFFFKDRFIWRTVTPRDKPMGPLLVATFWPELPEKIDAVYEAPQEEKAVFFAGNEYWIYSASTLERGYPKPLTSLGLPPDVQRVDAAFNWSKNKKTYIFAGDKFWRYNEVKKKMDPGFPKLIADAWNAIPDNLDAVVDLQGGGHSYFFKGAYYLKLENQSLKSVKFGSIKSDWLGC
# [14] = biological target: Neutrophil collagenase (Homo sapiens, UniProt P22894); assay: Inhibition of human recombinant MMP8; procedure, shortened: as §4
# Sequence of Neutrophil collagenase (P22894 whole entry): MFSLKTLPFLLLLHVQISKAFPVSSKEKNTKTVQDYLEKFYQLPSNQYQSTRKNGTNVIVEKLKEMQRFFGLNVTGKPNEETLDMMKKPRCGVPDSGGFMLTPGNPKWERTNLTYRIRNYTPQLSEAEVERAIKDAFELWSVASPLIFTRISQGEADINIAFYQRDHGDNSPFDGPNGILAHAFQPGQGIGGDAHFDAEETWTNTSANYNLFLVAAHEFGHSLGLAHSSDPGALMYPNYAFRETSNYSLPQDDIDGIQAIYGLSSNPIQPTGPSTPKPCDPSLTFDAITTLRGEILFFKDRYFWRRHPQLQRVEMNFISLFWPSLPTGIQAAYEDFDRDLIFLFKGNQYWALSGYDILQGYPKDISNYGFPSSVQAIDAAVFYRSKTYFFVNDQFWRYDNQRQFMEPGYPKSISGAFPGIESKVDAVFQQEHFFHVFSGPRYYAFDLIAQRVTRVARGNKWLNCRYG
# [15] = Bioavailability in Wistar rat at 150 mg/kg, po; assay type: ADME, organism-based; details: in vivo; procedure, shortened: as §2
# [16] = Reduction of metastasis formation in SCID mouse bearing human prostate tumor cells at 50 mg/kg, ip; assay type: functional; parameters: scale not given: the % may be the effect or the level left; details: route intraperitoneal
# Procedure, shortened: (§5)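 Luciferase-transfected human prostate tumour cells implanted orthotopically into the prostate of SCID mice; daily ip dosing except weekends for six weeks. Primary tumour growth and metastasis followed weekly by luciferin bioluminescence imaging with a CCD camera.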
# [17] = tested on: Rattus norvegicus; assay: Time over MIC in Wistar rat at 50 mg/kg, iv; assay type: ADME, organism-based; parameters: dose 50 mg/kg, route intravenous; details: in vivo; procedure, shortened: as §2
# [18] = Apparent permeability in Wistar rat colon in Using diffusion chamber; assay type: ADME, tissue-based; details: not told
# Procedure, shortened: (§6)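 Everted-free intestinal segments (jejunum, ileum, colon) from four animals mounted in Ussing chambers; compound at 600 µg/mL in mucosa buffer added to the mucosal side. Serosal samples taken at 30, 60, 90, 120, 150 min, mucosal at 0 and 150 min, with buffer replacement. Quantified by HPLC-MS; Papp reported with SD.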
# [19] = Apparent permeability in Wistar rat jejunum in using diffusion chamber; assay type: ADME, tissue-based; procedure, shortened: as §6
# [20] = biological target: Collagenase 3 (Homo sapiens, UniProt P45452); assay: Inhibition of human recombinant MMP13; procedure, shortened: as §4
# [21] = biological target: Stromelysin-1 (Homo sapiens, UniProt P08254); assay: Inhibition of human recombinant MMP3; procedure, shortened: as §4
# Sequence of Stromelysin-1 (P08254 whole entry): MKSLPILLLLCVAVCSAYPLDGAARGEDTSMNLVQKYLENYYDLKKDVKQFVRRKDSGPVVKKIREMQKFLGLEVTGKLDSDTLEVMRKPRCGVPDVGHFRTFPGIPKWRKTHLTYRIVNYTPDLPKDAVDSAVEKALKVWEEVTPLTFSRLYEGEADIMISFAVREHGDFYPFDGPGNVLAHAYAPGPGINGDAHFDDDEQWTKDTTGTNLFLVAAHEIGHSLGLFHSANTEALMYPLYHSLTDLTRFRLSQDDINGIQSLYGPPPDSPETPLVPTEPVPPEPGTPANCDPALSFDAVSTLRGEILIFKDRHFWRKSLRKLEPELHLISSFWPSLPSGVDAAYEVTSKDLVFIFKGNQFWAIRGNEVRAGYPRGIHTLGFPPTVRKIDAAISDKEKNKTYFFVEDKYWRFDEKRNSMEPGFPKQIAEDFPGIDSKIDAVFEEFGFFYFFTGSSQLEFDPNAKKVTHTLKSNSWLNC
# [22] = tested on: Mus musculus; assay: Time over MIC in C57B1 mouse at 150 mg/kg, po; assay type: ADME, organism-based; parameters: dose 150 mg/kg, route oral; details: in vivo; procedure, shortened: as §2
# [23] = biological target: T2, 72 kDa type IV collagenase; details: 100 uM
# Target sequence in this assay (P08253 110-660 limits assumed): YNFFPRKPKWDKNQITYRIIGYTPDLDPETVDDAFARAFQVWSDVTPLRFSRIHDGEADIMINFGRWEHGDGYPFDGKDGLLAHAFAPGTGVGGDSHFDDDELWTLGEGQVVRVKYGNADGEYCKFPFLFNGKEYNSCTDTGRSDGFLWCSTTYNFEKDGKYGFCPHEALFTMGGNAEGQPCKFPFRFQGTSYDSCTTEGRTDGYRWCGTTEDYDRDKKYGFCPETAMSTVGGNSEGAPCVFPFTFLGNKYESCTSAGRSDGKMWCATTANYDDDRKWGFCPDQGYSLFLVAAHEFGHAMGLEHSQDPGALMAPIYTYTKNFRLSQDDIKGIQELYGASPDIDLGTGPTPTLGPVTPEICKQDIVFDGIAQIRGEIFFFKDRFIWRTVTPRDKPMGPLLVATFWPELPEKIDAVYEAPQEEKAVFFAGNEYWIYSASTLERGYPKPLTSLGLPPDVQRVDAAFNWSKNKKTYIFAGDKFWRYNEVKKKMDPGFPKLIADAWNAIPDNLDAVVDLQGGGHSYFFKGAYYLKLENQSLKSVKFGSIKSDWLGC
# [24] = biological target: Matrix metalloproteinase-9 (Homo sapiens, UniProt P14780); assay: Inhibition of human recombinant MMP9; procedure, shortened: as §4
# Sequence of Matrix metalloproteinase-9 (P14780 whole entry, the tested form may be a part): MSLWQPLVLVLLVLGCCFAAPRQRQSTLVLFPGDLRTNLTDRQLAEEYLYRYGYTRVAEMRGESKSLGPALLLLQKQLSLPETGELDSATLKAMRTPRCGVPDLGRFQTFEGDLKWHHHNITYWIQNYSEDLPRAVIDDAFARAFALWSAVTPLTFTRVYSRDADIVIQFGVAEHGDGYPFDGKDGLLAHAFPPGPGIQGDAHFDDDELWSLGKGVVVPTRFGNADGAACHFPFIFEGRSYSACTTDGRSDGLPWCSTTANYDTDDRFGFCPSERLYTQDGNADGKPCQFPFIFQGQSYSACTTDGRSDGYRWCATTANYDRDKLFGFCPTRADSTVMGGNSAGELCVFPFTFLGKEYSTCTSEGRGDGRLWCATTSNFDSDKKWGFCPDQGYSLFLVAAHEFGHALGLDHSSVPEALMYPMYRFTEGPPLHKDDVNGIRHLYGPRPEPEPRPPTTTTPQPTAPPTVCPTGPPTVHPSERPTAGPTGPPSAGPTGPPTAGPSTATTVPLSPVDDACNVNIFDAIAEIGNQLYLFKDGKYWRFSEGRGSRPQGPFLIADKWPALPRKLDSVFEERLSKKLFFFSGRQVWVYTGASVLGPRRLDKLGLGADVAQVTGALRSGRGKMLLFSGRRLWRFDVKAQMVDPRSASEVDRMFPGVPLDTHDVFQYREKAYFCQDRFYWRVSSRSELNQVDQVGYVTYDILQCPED
# [25] = Apparent permeability in Wistar rat ileum in using diffusion chamber; assay type: ADME, tissue-based; procedure, shortened: as §6
# [26] = Elimination half life in Wistar rat at 50 mg/kg, iv; assay type: ADME, organism-based; parameters: dose 50 mg/kg, route intravenous; details: in vivo; procedure, shortened: as §2
# [27] = AUC in C57B1 mouse at 150 mg/kg, po; assay type: ADME, organism-based; parameters: dose 150 mg/kg, route oral; details: plasma; procedure, shortened: as §2
# [28] = Apparent permeability in C57B1 mouse jejunum in using diffusion chamber; assay type: ADME, tissue-based
# [29] = biological target: Macrophage metalloelastase (Homo sapiens, UniProt P39900); assay: Inhibition of human recombinant MMP12; procedure, shortened: as §3
# Sequence of Macrophage metalloelastase (P39900 whole entry): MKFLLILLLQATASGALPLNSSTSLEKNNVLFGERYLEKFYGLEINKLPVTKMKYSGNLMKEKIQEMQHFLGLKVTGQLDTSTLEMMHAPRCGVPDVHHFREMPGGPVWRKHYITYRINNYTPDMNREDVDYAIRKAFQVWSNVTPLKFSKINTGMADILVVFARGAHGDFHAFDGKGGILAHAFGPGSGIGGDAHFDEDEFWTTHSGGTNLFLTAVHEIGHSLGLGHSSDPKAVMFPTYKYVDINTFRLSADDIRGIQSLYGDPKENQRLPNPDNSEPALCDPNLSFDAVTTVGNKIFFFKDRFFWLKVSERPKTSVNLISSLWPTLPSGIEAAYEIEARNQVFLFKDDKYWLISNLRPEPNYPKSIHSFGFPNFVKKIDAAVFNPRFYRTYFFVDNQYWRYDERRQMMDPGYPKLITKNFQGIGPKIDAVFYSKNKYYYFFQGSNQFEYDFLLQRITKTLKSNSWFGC
# [30] = tested on: B16-F10; assay: Inhibition of metastasis formation in lungs of C57B1 mouse bearing B16F10 cells at 12.5 to 50 mg/kg, ip after 21 days; assay type: functional, Lung; details: dose mg/kg 12.5-50; route intraperitoneal; procedure, shortened: as §1
# [31] = Tmax in Wistar rat at 150 mg/kg, ip; assay type: ADME, organism-based; parameters: dose 150 mg/kg, route intraperitoneal; details: in vivo; procedure, shortened: as §2
# [32] = Reduction of local tumor growth in SCID mouse bearing human prostate tumor cells at 50 mg/kg, ip; assay type: functional; parameters: scale not given: the % may be the effect or the level left; details: route intraperitoneal; procedure, shortened: as §5
# [33] = Elimination half life in Wistar rat at 150 mg/kg, po; assay type: ADME, organism-based; parameters: dose 150 mg/kg, route oral; details: in vivo; procedure, shortened: as §2
# [34] = Cmax in C57B1 mouse at 150 mg/kg, po; assay type: ADME, organism-based; parameters: dose 150 mg/kg, route oral; details: in vivo; procedure, shortened: as §2
# [35] = Cmax in Wistar rat at 150 mg/kg, po; assay type: ADME, organism-based; parameters: dose 150 mg/kg, route oral; details: in vivo; procedure, shortened: as §2
# [36] = tested on: Mus musculus; assay: Acute toxicity in C57B1 mouse at 50 to 500 mg/kg; assay type: organism-based; parameters: dose 50-500 mg/kg; details: in vivo
# Procedure, shortened: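 C57Bl mice dosed intraperitoneally daily for two weeks at 50, 250 and 500 mg/kg; monitored for toxic signs and behavioural and nutritional status.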
# [37] = tested on: Rattus norvegicus; assay: Time over MIC in Wistar rat at 150 mg/kg, ip; assay type: ADME, organism-based; parameters: dose 150 mg/kg, route intraperitoneal; details: in vivo; procedure, shortened: as §2
# [38] = Elimination half life in Wistar rat at 150 mg/kg, ip; assay type: ADME, organism-based; parameters: dose 150 mg/kg, route intraperitoneal; details: in vivo; procedure, shortened: as §2
# [39] = AUC in Wistar rat at 150 mg/kg, ip; assay type: ADME, organism-based; parameters: dose 150 mg/kg, route intraperitoneal; details: plasma; procedure, shortened: as §2
# [40] = Cmax in Wistar rat at 150 mg/kg, ip; assay type: ADME, organism-based; parameters: dose 150 mg/kg, route intraperitoneal; details: in vivo; procedure, shortened: as §2
# [41] = Cmax in Wistar rat at 50 mg/kg, iv; assay type: ADME, organism-based; parameters: dose 50 mg/kg, route intravenous; details: in vivo; procedure, shortened: as §2
# [42] = Tmax in Wistar rat at 150 mg/kg, po; assay type: ADME, organism-based; parameters: dose 150 mg/kg, route oral; details: in vivo; procedure, shortened: as §2
# [43] = AUC in Wistar rat at 50 mg/kg, iv; assay type: ADME, organism-based; parameters: dose 50 mg/kg, route intravenous; details: plasma; procedure, shortened: as §2
smiles,measurement,setting,value
N[C@H]1CCCC[C@H]1NC(=O)P(=O)(O)O (relative stereo),Activity,[1],95%
same,AUC,[2],1320 ng·h/mL
same,T>MIC,[3],> 6 h
same,Vd,[4],0.186 L/kg
same,Activity,[5],85%
same,Papp,[6],2.4 ×10⁻⁶ cm/s
same,half-life,[7],811 min
same,IC50,[8],> 100 µM
same,IC50,[9],> 100 µM
same,clearance,[10],6.9 mL/min/kg
same,Tmax,[11],1 h
same,bioavailability,[12],11.8%
same,IC50,[13],4 µM
same,IC50,[14],> 100 µM
same,bioavailability,[15],0.35%
same,Activity,[16],90%
same,T>MIC,[17],> 4 h
same,Papp,[18],9.27 ×10⁻⁶ cm/s
same,Papp,[19],7.9 ×10⁻⁶ cm/s
same,IC50,[20],> 100 µM
same,IC50,[21],> 100 µM
same,T>MIC,[22],> 12 h
same,inhibition,[23],90%
same,IC50,[24],20 µM
same,Papp,[25],7.01 ×10⁻⁶ cm/s
same,half-life,[26],18.8 min
same,AUC,[27],4500 ng·h/mL
same,Papp,[28],8.3 ×10⁻⁶ cm/s
same,IC50,[29],> 100 µM
same,Inhibition,[30],50%
same,Tmax,[31],30 s
same,Activity,[32],60%
same,half-life,[33],126 min
same,Cmax,[34],544 ng/mL
same,Cmax,[35],712 ng/mL
same,Activity,[36],Non-toxic
same,T>MIC,[37],> 24 h
same,half-life,[38],108 min
same,AUC,[39],44600 ng·h/mL
same,Cmax,[40],144 µg/mL
same,Cmax,[41],306 µg/mL
same,Tmax,[42],17.4 min
same,AUC,[43],127 µg·h/mL
N[C@@H]1CCCC[C@H]1NC(=O)P(=O)(O)O (relative stereo),IC50,[8],> 100 µM
same,IC50,[9],90 µM
same,IC50,[13],> 100 µM
same,IC50,[14],50 µM
same,IC50,[20],55 µM
same,IC50,[21],25 µM
same,IC50,[24],> 100 µM
same,IC50,[29],> 100 µM
